# Assay results collected from several papers.
# Each line is one published result; the experiments were not run side by side.
Compound,system,setting,measurement,result
COc1ccc([C@@H]2CN(C(=O)[C@@H](O)CO)C[C@@]2(C)[C@@H](C)O)cc1OC1CN(c2ccc(C)cn2)C1,"human, plasma","oral, 1.5 mg, single dose, healthy volunteers",Vd/F,55.7 L
COc1cc(C(=O)NC2CCN(C)CC2)c(F)cc1Nc1ncc(C(F)(F)F)c(Oc2cccc3c2C(=O)N(C)C3)n1,"human, plasma","oral, 100 mg, multiple doses, once daily, patients",Vd/F,284 L
CC(C)(C)c1ccc(O)c(CN(Cc2cc(C(C)(C)C)ccc2O)C2CCC(NC(N)=O)CC2)c1 (centres unmarked),"male C57BL/6 mouse, brain","oral, 10 mg/kg, single dose",Cmax,550 ng/g
CCNCCCNC/C=C\CNCCCNCC,"human, plasma","intravenous, 50 mg, patients, infusion",Vd,2.12 L/kg
C[C@@]1(c2cc(NC(=O)c3ccc(C#N)cn3)ccc2F)C=CSC(N)=N1,"human, plasma","oral, 10 mg, single dose",Vd/F,210 L
Cc1cc(Nc2cc(N3CCN(C)CC3)nc(/C=C/c3ccccc3)n2)n[nH]1,"human, plasma","oral, 60 mg/m², multiple doses, patients",Vd/F,699 L
C=CC(=O)N1CC2CC(n3nc(-c4ccc(C(=O)Nc5ccccn5)cc4)c4c(N)ncnc43)CC2C1 (centres unmarked),"SCID mouse, plasma","oral, 1 mg/kg",Cmax,61.8 ng/mL
CC(C)(Sc1ccncc1-c1ccc(C#N)c2ccccc12)C(=O)O,"male human, plasma","oral, 20 mg, single dose, fasted, healthy volunteers",Vd/F,328 L
